# Experimental data collected from several papers.
# Lines come from different studies, so protocols differ.
# Cell line: MCF7
# Effect on: cell growth or viability
Structure (SMILES),assay,conditions,quantity,value
CN(C)C(=O)c1cc2cnc(Nc3ccc(N4CCNCC4)cn3)nc2n1C1CCCC1,,5 days,EC50,0.101 µM
COc1ccc(-c2cc(-c3cccc(Br)c3)c3c(=O)[nH]c(=O)[nH]c3n2)cc1,MTT,48 h,IC50,13.7 µM
COc1cccc2c1C(=O)c1c(O)c3c(c(O)c1C2=O)C[C@@](O)(C(=O)CO)C[C@@H]3O[C@H]1C[C@H](N)[C@H](O)[C@H](C)O1,MTT,,GI50,7.32 µM
O=C(Nc1ccccc1)Nc1ccc(Oc2nnc(-c3ccc(Cl)cc3)c3ccccc23)cc1,MTT,"0.312 µM, 24 h",viability,11.3%
CC(=O)c1nn(-c2ccc(C)cc2)/c(=N/N=C(\C)c2ccc(NC(=O)c3ccccc3)cc2)s1,MTT,2.5 µM,viability,6.47%
Cc1ccc(-c2cc(-c3ccc(Cl)cc3)c3c(=O)[nH]c(=O)[nH]c3n2)cc1,MTT,48 h,IC50,9.67 µM
CCOC(=O)c1nn(-c2cccc(Cl)c2)/c(=N/N=C(\C)c2ccc(NC(=O)c3ccccc3)cc2)s1,MTT,2.5 µM,viability,2.67%
O=C(CCn1c(=O)ccc2ccccc21)N1CCOCC1,MTT,"100 µM, 48 h",inhibition,90.5%
COc1ccc(-c2cc(-c3ccc(Br)cc3)c3c(=O)n(C)c(=O)n(C)c3n2)cc1,MTT,48 h,IC50,29.4 µM
CO[C@H]1C[C@@H]2CC[C@@H](C)[C@@](O)(O2)C(=O)C(=O)N2CCCC[C@H]2C(=O)O[C@H]([C@H](C)C[C@@H]2CC[C@@H](OCCO)[C@H](OC)C2)CC(=O)[C@H](C)/C=C(\C)[C@@H](O)[C@@H](OC)C(=O)[C@H](C)C[C@H](C)/C=C/C=C/C=C/1C,,5 days,EC50,0.0014 µM
COc1ccc(-c2cc(-c3ccc(Cl)cc3)c3c(=O)n(C)c(=O)n(C)c3n2)cc1,MTT,48 h,IC50,14.4 µM
C[C@@H]1CC[C@@H]([C@](C)(O)CNCc2ccccc2F)[C@H](OCc2ccccc2)C1,MTT,"30 µM, 72 h",inhibition,89.6%
COc1ccc(-c2cc(-c3ccc(OC)cc3)c3c(=O)n(C)c(=O)n(C)c3n2)cc1,MTT,48 h,IC50,18.6 µM
CC(=O)c1nn(-c2ccccc2Cl)/c(=N/N=C(\C)c2ccc(NC(=O)c3ccccc3)cc2)s1,MTT,10 µM,viability,5.78%
CC(=NNC(=S)Nc1ccccc1)c1ccc(Nc2nnc(-c3ccc(Cl)cc3)c3ccccc23)cc1,MTT,"10 µM, 24 h",viability,3.45%
C[C@@H]1CC[C@@H]([C@](O)(CNCc2ccc(F)cc2)COCc2ccc(F)cc2)[C@H](OCc2ccc(F)cc2)C1,MTT,"10 µM, 72 h",inhibition,93.7%
CC(=NNC(=O)c1ccccc1O)c1ccc(Nc2nnc(-c3ccc(Cl)cc3)c3ccccc23)cc1,MTT,"0.312 µM, 24 h",viability,99.3%
COc1cccc(CNC[C@@](C)(O)[C@@H]2CC[C@@H](C)C[C@H]2OCc2ccccc2)c1,MTT,"10 µM, 72 h",inhibition,76.8%
COc1ccc(-c2cc(-c3ccc(C)cc3)nc3[nH]c(=O)[nH]c(=O)c23)cc1OC,MTT,48 h,IC50,26.6 µM
CC(=O)Nc1ccc(/C(C)=N/N=c2\sc(C(C)=O)nn2-c2ccc(C)cc2)cc1,MTT,1.25 µM,viability,49.5%
O=C1CC[C@H](N2Cc3cc(N4CCN(CC5CCN(c6ccc([C@@H]7c8ccc(O)cc8CC[C@@H]7c7ccccc7)cc6)CC5)CC4)ccc3C2=O)C(=O)N1,ATP luminescence,5 days,GI50,0.0033 µM
O=C(Nc1ccc(Oc2nnc(-c3ccc(Cl)cc3)c3ccccc23)cc1)c1cccc([N+](=O)[O-])c1,MTT,5 µM,cell death,92.1%
O=C(NO)c1ccc(CNc2nc3cccc(-c4ccc5c(c4)OCO5)n3n2)cc1,SRB,,GI50,0.65 µM
CC(=NNC(=O)c1ccncc1)c1ccc(Nc2nnc(-c3ccc(Cl)cc3)c3ccccc23)cc1,MTT,"2.5 µM, 24 h",viability,5.58%
C[C@@H]1CC[C@@H]([C@](C)(O)CNCc2cccc3ccccc23)[C@H](OCc2ccccc2)C1,MTT,"10 µM, 72 h",inhibition,61.5%
CC(=NNC(N)=S)c1ccc(Nc2nnc(-c3ccc(Cl)cc3)c3ccccc23)cc1,MTT,"5 µM, 24 h",viability,9.07%
C[C@@H]1CC[C@@H]([C@@](O)(CNCc2cccc3ccccc23)COCc2ccccc2)[C@H](OCc2ccccc2)C1,MTT,"10 µM, 72 h",inhibition,82.9%
COc1cc2ncnc(Nc3ccc4c(c3)/C(=C/c3ccccc3)C(=O)N4)c2cc1OC,MTT,,IC50,18.6 µM
C[C@@H]1CC[C@@H]([C@](C)(O)CNCc2ccccc2)[C@H](OCc2ccccc2)C1,MTT,"30 µM, 72 h",inhibition,98%
Cc1nc(NC(=O)N2CCC[C@H]2C(N)=O)sc1-c1ccnc(C(C)(C)C(F)(F)F)c1,,5 days,EC50,0.177 µM
C[C@@H]1CC[C@@H]([C@](O)(CNCc2ccccc2)COCc2ccc(F)cc2)[C@H](OCc2ccc(F)cc2)C1,MTT,"10 µM, 72 h",inhibition,95.7%
CC(=O)Nc1ccc(Oc2nnc(-c3ccc(Cl)cc3)c3ccccc23)cc1,MTT,"0.625 µM, 24 h",viability,4.91%
